According to ChEMBL document CHEMBL1146111, “Factor VIIa inhibitors: chemical optimization, preclinical pharmacokinetics, pharmacodynamics, and efficacy in an arterial baboon thrombosis model” (Bioorg Med Chem Lett, 2006):

Columns and labels:
[1] = target: T1, Coagulation factor VII (Homo sapiens, UniProt P08709); experiment: Binding affinity to F7a/TF complex; format: protein-complex assay
T1 sequence (P08709 whole entry): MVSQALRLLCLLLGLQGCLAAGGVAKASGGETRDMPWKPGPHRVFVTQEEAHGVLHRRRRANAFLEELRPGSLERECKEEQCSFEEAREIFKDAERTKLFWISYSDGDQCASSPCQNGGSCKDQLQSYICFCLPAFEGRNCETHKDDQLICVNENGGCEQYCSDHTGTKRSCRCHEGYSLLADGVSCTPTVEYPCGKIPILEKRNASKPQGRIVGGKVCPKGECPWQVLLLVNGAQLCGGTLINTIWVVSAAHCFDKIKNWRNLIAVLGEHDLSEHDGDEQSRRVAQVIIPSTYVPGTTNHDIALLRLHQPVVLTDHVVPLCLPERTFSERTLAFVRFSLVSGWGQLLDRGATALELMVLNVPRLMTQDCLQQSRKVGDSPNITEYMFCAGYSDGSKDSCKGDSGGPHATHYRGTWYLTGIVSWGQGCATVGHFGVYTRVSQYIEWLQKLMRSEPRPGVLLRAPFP

[2] = target: T2, Coagulation factor VII/tissue factor (Homo sapiens) (UniProt P08709+P13726); experiment: Selectivity for fVIIa/TF complex over fIIa; format: protein-complex assay
Method in brief: (§1)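 Ki ratios; fXa and thrombin assays pH 7.4, fVIIa assay with 7 nM fVIIa, 11 nM relipidated tissue factor, 5 mM CaCl2 and substrate CH3SO2-D-CHA-But-Arg-pNA.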

[3] = target: T2, Coagulation factor VII/tissue factor (Homo sapiens); experiment: Selectivity for fVIIa/TF complex over fXa; format: protein-complex assay; method in brief: as §1
[4] = target: T2, Coagulation factor VII/tissue factor (Homo sapiens); experiment: Anticoagulant potency in human plasma as measured by prothrombin time; format: functional, cell-free
Method in brief: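 Clotting assay in human plasma on a coagulation analyzer run per manufacturer's instructions; concentration doubling prothrombin time reported.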

[5] = target: T2, Coagulation factor VII/tissue factor (Homo sapiens); experiment: Anticoagulant potency in human plasma as measured by activated partial thromboplastin time
[6] = test system: Baboon; experiment: Inhibition of fibrin deposition in baboon at 0.1 mg/kg, iv 1 hr post dose relative to control; format: functional; details: Papio, in Papio anubis
Method in brief: (§2)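 Conscious non-anticoagulated baboons with chronic femoral arterio-venous shunt; single IV bolus, thrombogenic device inserted 5 min post dose. Device: 2 cm ePTFE graft (4 mm id) filled with relipidated tissue factor, flow 100 mL/min (shear 265/s), 60 min. Platelets: 111-In-labeled autologous, gamma camera every 5 min; fibrin: 125-I fibrinogen, graft counted after 30 days decay; PT monitored throughout; reduction vs saline control.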

[7] = target: T2, Coagulation factor VII/tissue factor (Homo sapiens); experiment: Anticoagulant potency in baboon as measured by prothrombin time at 0.03 mg/kg, iv 1 hr post dose; format: functional, organism-based; set-up: dose 0.03 mg/kg; details: Papio, target entry is the homologue from another species; method in brief: as §2
[8] = test system: Baboon; experiment: Inhibition of platelet deposition in baboon at 0.5 mg/kg, iv 1 hr post dose relative to control; format: functional; details: Papio, in Papio anubis; method in brief: as §2
[9] = target: T2, Coagulation factor VII/tissue factor (Homo sapiens); experiment: Ratio of prothrombin time in baboon over prothrombin time in human
[10] = target: T3, CYP1A2 (Homo sapiens, UniProt P05177); experiment: Inhibition of CYP1A2 at 10 uM; format: ADME
T3 sequence (P05177 whole entry): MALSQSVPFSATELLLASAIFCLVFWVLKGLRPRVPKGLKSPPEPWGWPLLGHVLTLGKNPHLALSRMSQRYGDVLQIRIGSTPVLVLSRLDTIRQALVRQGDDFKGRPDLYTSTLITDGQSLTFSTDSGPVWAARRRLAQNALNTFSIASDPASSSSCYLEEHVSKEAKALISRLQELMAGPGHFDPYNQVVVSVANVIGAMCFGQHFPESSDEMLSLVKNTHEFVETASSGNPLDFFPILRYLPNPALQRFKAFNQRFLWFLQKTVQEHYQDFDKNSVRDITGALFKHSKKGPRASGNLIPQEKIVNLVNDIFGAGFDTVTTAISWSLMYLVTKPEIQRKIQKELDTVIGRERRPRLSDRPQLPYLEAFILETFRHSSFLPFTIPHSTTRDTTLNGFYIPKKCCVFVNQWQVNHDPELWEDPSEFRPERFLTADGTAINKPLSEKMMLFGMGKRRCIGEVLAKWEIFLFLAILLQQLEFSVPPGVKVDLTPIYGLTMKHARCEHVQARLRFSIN
Method in brief: (§3)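 Five cytochrome P450 isozymes tested at 10 µM; percent inhibition.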

[11] = Mean residence time in iv dosed Sprague-Dawley rat; format: ADME, organism-based; details: in vivo
Method in brief: (§4)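 Single IV dose to female C57BL/6 mice or male Sprague–Dawley rats, NZW rabbits, Beagle dogs, or baboons; plasma concentrations measured by LC/MS/MS.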

[12] = test system: Mus musculus; experiment: Volume of distribution in iv dosed C57BL/6 mice; format: ADME, organism-based; details: in vivo; method in brief: as §4
[13] = target: CYP2D6 (Homo sapiens, UniProt P10635); experiment: Inhibition of CYP2D6 at 10 uM; format: ADME; method in brief: as §3
[14] = test system: Baboon; experiment: Inhibition of fibrin deposition in baboon at 0.5 mg/kg, iv 1 hr post dose relative to control; format: functional; details: Papio, in Papio anubis; method in brief: as §2
[15] = target: CYP3A4 (Homo sapiens, UniProt P08684); experiment: Inhibition of CYP3A4 at 10 uM; format: ADME; method in brief: as §3
[16] = Plasma clearance in iv dosed Sprague-Dawley rat; format: ADME, organism-based; method in brief: as §4
[17] = test system: Canis familiaris; experiment: Volume of distribution in iv dosed Beagle dog; format: ADME, organism-based, Canis lupus familiaris; details: in vivo; method in brief: as §4
[18] = Plasma clearance in iv dosed New Zealand White rabbit; format: ADME, organism-based, Oryctolagus cuniculus; method in brief: as §4
[19] = Plasma clearance in iv dosed Beagle dog; format: ADME, organism-based, Canis lupus familiaris; method in brief: as §4
[20] = test system: Baboon; experiment: Effect on reduction of platelet deposition in iv dosed baboon after 60 mins; format: functional, organism-based; details: Papio, 1 h
Method in brief: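 Sigmoid Emax model fitted to dose (mg/kg) versus percent inhibition of platelet deposition relative to control at 60 min post IV bolus in the baboon A-V shunt model; ED50 is the dose producing 50% of maximum effect.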

[21] = Mean residence time in iv dosed baboon; format: ADME, organism-based, Papio; details: in vivo; method in brief: as §4
[22] = target: CYP2C19 (Homo sapiens, UniProt P33261); experiment: Inhibition of CYP2C19 at 10 uM; format: ADME; method in brief: as §3
[23] = target: CYP2C9 (Homo sapiens, UniProt P11712); experiment: Inhibition of CYP2C9 at 10 uM; format: ADME; method in brief: as §3
[24] = test system: Baboon; experiment: Inhibition of platelet deposition in baboon at 0.03 mg/kg, iv 1 hr post dose relative to control; format: functional; details: Papio, in Papio anubis; method in brief: as §2
[25] = target: T2, Coagulation factor VII/tissue factor (Homo sapiens); experiment: Anticoagulant potency in baboon as measured by prothrombin time at 0.5 mg/kg, iv 1 hr post dose; format: functional, organism-based; set-up: dose 0.5 mg/kg; details: Papio, target entry is the homologue from another species; method in brief: as §2
[26] = test system: Baboon; experiment: Inhibition of platelet deposition in baboon at 0.1 mg/kg, iv 1 hr post dose relative to control; format: functional; details: Papio, in Papio anubis; method in brief: as §2
[27] = Mean residence time in iv dosed New Zealand White rabbit; format: ADME, organism-based, Oryctolagus cuniculus; details: in vivo; method in brief: as §4
[28] = test system: Baboon; experiment: Volume of distribution in iv dosed baboon; format: ADME, organism-based, Papio; details: in vivo; method in brief: as §4
[29] = Mean residence time in iv dosed Beagle dog; format: ADME, organism-based, Canis lupus familiaris; details: in vivo; method in brief: as §4
[30] = test system: Baboon; experiment: Inhibition of fibrin deposition in baboon at 0.03 mg/kg, iv 1 hr post dose relative to control; format: functional; details: Papio, in Papio anubis; method in brief: as §2
[31] = target: T2, Coagulation factor VII/tissue factor (Homo sapiens); experiment: Anticoagulant potency in baboon as measured by prothrombin time at 0.1 mg/kg, iv 1 hr post dose; format: functional, organism-based; set-up: dose 0.1 mg/kg; details: Papio, target entry is the homologue from another species; method in brief: as §2
[32] = test system: Rattus norvegicus; experiment: Volume of distribution in iv dosed Sprague-Dawley rat; format: ADME, organism-based; details: in vivo; method in brief: as §4
[33] = Plasma clearance in iv dosed baboon; format: ADME, organism-based, Papio; method in brief: as §4
[34] = test system: Oryctolagus cuniculus; experiment: Volume of distribution in iv dosed New Zealand White rabbit; format: ADME, organism-based; details: in vivo; method in brief: as §4
[35] = Mean residence time in iv dosed C57BL/6 mice; format: ADME, organism-based; details: C57BL/6, mouse, in vivo; method in brief: as §4
[36] = Plasma clearance in iv dosed C57BL/6 mice; format: ADME, organism-based; details: C57BL/6, mouse; method in brief: as §4

Chain of CYP2C19 (P33261 whole entry): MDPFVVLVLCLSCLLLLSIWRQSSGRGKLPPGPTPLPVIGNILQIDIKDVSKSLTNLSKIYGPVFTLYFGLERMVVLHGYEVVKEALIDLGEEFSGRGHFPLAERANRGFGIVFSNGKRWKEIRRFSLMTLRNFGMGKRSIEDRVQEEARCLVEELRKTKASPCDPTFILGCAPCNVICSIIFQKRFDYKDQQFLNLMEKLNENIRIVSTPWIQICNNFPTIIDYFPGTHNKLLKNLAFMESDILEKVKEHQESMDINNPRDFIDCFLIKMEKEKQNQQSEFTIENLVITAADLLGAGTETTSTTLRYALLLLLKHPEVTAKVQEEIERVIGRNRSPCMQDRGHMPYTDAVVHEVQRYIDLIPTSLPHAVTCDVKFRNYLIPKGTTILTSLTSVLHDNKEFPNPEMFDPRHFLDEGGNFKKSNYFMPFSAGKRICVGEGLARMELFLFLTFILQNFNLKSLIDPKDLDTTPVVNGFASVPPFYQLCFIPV
Chain of CYP2D6 (P10635 whole entry): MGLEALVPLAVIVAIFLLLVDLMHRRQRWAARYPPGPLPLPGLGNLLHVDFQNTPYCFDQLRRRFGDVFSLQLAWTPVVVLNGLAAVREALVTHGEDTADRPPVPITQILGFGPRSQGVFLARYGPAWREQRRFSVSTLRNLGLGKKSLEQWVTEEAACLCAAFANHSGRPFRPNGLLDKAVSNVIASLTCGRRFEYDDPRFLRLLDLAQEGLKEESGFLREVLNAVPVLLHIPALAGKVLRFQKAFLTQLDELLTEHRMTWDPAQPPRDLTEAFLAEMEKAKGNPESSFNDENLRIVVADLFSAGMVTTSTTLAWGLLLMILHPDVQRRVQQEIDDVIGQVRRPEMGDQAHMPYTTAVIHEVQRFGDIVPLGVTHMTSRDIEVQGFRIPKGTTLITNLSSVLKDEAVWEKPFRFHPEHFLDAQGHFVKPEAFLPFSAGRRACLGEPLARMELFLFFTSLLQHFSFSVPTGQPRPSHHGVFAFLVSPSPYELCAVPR
Chain of CYP3A4 (P08684 whole entry): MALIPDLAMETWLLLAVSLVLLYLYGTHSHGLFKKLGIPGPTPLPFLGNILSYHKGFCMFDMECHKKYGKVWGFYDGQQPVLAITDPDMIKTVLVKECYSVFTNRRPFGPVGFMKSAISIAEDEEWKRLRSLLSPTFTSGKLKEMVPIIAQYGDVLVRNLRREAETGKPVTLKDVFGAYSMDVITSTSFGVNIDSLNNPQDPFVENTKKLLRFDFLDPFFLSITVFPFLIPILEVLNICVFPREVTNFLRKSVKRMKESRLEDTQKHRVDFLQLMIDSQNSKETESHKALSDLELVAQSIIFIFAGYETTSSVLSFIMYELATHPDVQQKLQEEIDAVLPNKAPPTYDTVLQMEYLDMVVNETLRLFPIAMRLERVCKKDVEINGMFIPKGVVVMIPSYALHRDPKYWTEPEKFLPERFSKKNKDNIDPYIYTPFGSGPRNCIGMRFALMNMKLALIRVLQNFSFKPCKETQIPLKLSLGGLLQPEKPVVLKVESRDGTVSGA
Chain of CYP2C9 (P11712 whole entry): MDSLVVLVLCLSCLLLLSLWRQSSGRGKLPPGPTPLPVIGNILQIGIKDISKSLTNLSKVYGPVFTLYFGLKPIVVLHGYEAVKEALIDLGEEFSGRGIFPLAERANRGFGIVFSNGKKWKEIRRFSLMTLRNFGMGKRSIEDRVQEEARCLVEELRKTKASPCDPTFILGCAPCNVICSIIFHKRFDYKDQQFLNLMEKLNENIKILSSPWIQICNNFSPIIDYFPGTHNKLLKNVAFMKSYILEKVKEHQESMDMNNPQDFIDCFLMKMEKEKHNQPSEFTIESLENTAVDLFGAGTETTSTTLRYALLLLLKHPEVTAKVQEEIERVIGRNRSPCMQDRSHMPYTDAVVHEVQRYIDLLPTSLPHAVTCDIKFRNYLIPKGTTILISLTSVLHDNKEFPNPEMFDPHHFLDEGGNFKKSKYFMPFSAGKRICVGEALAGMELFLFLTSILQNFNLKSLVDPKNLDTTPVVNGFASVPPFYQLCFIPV

SMILES: N=C(N)c1ccc2nc(-c3cc(C(CC(=O)O)C(=O)O)cc(-c4cc(CC(N)=O)ccc4O)c3O)[nH]c2c1 (configuration not stated)
- Ki [1]: 12 nM

SMILES: N=C(N)c1ccc2[nH]c(-c3cc(C(CC(=O)O)C(=O)O)cc(-c4cc(CC(N)=O)ccc4O)c3O)nc2c1 (configuration not stated)
- Ratio Ki [2]: 12500
- Ratio Ki [3]: 280
- 2PT [4]: 6.4 µM

SMILES: N=C(N)c1ccc2[nH]c(-c3cc(C(CC(=O)O)C(=O)O)cc(-c4cc(CC(=O)O)ccc4O)c3O)nc2c1 (configuration not stated)
- Ratio Ki [2]: 12500
- Ratio Ki [3]: 125
- 2PT [4]: 6.2 µM

SMILES: N=C(N)c1ccc2[nH]c(-c3cc(C(CC(=O)O)C(=O)O)cc(-c4cc(CN)ccc4O)c3O)nc2c1 (configuration not stated)
- Ratio Ki [2]: 4200
- Ratio Ki [3]: 510
- 2PT [4]: 2.9 µM
- Ki [1]: 35 nM

SMILES: N=C(N)c1ccc2nc(-c3cc(C(CC(=O)O)C(=O)O)cc(-c4cc(CC(=O)O)ccc4O)c3O)[nH]c2c1 (configuration not stated)
- Ki [1]: 12 nM

SMILES: N=C(N)c1ccc2[nH]c(-c3cc(C(CC(=O)O)C(=O)O)cc(-c4cc(NC(N)=O)ccc4O)c3O)nc2c1 (configuration not stated)
- Ratio Ki [2]: 3400
- Ratio Ki [3]: 270
- 2PT [4]: 4.9 µM
- Ki [1]: 44 nM

SMILES: N=C(N)c1ccc2[nH]c(-c3cc(C(CC(=O)O)C(=O)O)cc(-c4cc(CCC(=O)O)ccc4O)c3O)nc2c1 (configuration not stated)
- Ratio Ki [2]: 11500
- Ratio Ki [3]: 350
- 2PT [4]: 5.4 µM
- Ki [1]: 13 nM

SMILES: N=C(N)c1ccc2[nH]c(-c3cc(C(CC(=O)O)C(=O)O)cc(-c4cc(C(N)=O)ccc4O)c3O)nc2c1 (configuration not stated)
- Ratio Ki [2]: 10700
- Ratio Ki [3]: 1100
- 2PT [4]: 3.6 µM
- Ki [1]: 14 nM

SMILES: N=C(N)c1ccc2[nH]c(-c3cc(C(CC(=O)O)C(=O)O)cc(-c4cc(C(=O)O)ccc4O)c3O)nc2c1 (configuration not stated)
- Ratio Ki [2]: 3500
- Ratio Ki [3]: 300
- 2PT [4]: 8.2 µM
- Ki [1]: 43 nM

SMILES: N=C(N)c1ccc2[nH]c(-c3cc(C(CC(=O)O)C(=O)O)cc(-c4cc(CNC(N)=O)ccc4O)c3O)nc2c1 (configuration not stated)
- 2aPTT [5]: 0.8 µM
- inhibition in vivo at 0.1 mg/kg [6]: 64%
- PT [7]: 11.3 s
- inhibition in vivo at 0.5 mg/kg [8]: 87%
- Ratio Ki [2]: > 100000
- Ratio [9]: 1.05
- inhibition at 10 µM [10]: < 40%
- MRT [11]: 1.15 h
- Vdss [12]: 2.43 mL
- inhibition at 10 µM [13]: < 40%
- Ratio Ki [3]: 3600
- inhibition in vivo at 0.5 mg/kg [14]: 86%
- inhibition at 10 µM [15]: < 40%
- clearance [16]: 0.81 mL/min
- Vdss [17]: 6750 mL
- clearance [18]: 6.1 mL/min
- clearance [19]: 30.5 mL/min
- EC50 [20]: 170 nM
- ED50 ([20]; in Papio anubis, iv): 0.06 mg/kg
- Emax ([20]; in Papio anubis, iv): 99%
- MRT [21]: 3.87 h
- inhibition at 10 µM [22]: < 40%
- inhibition at 10 µM [23]: < 40%
- inhibition in vivo at 0.03 mg/kg [24]: 14%
- PT [25]: 11.6 s
- inhibition in vivo at 0.1 mg/kg [26]: 61%
- MRT [27]: 3.03 h
- Vdss [28]: 5854 mL
- MRT [29]: 3.73 h
- inhibition in vivo at 0.03 mg/kg [30]: 20%
- PT [31]: 11.3 s
- Vdss [32]: 55.2 mL
- clearance [33]: 26.5 mL/min
- Vdss [34]: 1080 mL
- MRT [35]: 23.5 min
- clearance [36]: 0.103 mL/min

SMILES: N=C(N)c1ccc2[nH]c(-c3cc(C(CC(=O)O)C(=O)O)cc(-c4cc(F)ccc4O)c3O)nc2c1 (configuration not stated)
- Ratio Ki [2]: 55500
- Ratio Ki [3]: 1800
- 2PT [4]: 10.2 µM
